Screening data: PubChem BioAssay, Broad Institute
GASC1 inh: inhibitors of human demethylase GASC-1 KDM4C; Q9H3R0; GST-KDM4C 2-372, H3K9me3 peptide, LANCE TR-FRET; inhibition, % at 12.5 µM; actives 0.15% (n = 96,000); AID 720574;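 active means mean replicate inhibition above about 25%, with at least 55% of replicates also reaching it, limit read from the data, passing the limit was not always enough; inconclusive means only one of those two conditions met; inactive means neither condition met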
Target sequence (Q9H3R0 2-372 limits assumed): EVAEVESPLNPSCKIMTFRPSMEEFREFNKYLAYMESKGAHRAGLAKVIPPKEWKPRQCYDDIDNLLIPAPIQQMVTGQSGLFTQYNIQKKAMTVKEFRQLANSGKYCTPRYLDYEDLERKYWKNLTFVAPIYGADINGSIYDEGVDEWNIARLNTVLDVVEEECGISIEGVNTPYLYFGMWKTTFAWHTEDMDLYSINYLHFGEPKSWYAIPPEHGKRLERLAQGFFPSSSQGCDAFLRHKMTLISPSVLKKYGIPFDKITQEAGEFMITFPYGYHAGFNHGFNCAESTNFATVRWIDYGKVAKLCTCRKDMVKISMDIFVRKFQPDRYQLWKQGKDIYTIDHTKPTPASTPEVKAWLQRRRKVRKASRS
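Material: N-terminal GST-fused human GASC-1 (KDM4C) fragment, residues 2-372. Input: 10 nM enzyme. Incubation: enzyme reaction 30 min, then detection 60 min, both room temperature. Doses: one test concentration per compound. Read-out basis: inhibition from TR-FRET ratio decrease. Detection: LANCE TR-FRET, excitation 340 nm, emissions 618 and 671 nm.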
Pf Dd2 inh: inhibitors of Plasmodium falciparum Dd2 growth; P. falciparum Dd2 growth, SYBR Green, 72 h; hits give low values; activity change, % at 10 µM; actives 2.3% (n = 94,000); AID 1159554; in the data active means activity change below about -80%; inconclusive means no clear call, values can overlap the other calls
T cruzi growth-1: blocks T. cruzi growth in NIH3T3 culture; T. cruzi beta-gal in NIH3T3, GalScreen luminescence, 90 h; inhibition, % at 8.34 µM; actives 5.9% (n = 77,000); AID 624255;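 active means mean inhibition above about 93%, with at least 55% of replicates each passing it, limit read from the data, passing the limit was not always enough; inconclusive means only one of those two conditions holds; inactive means neither condition holds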
IDH1 mut inh: IDH1 R132H (human) inhibition; AID 624101; inhibition, % at 10 µM; actives 0.18% (n = 70,000); IDH1 R132H reductase, diaphorase/resazurin fluorescence, 60 min; O75874; in the data active means inhibition above about 34%; inconclusive means no clear call, values can overlap the other calls; inactive means below about 11%;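 further: 0% = DMSO and 100% = no enzyme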
T cruzi growth-2: Trypanosoma cruzi proliferation inhibition; shares compounds with T cruzi growth-1; inhibition, % at 8.35 µM; actives 72% (n = 5,600); T. cruzi beta-gal in NIH3T3, GalScreen luminescence, 90 h;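 active means mean replicate inhibition above about 95% and at least 55% of replicates individually reaching it, limit read from the data; inconclusive means only one of the two criteria is met; inactive means neither criterion is met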
T cruzi growth-3: blocks T. cruzi growth in NIH3T3 host cells; shares compounds with T cruzi growth-1; T. cruzi beta-gal in NIH3T3, GalScreen luminescence, 90 h; inhibition, % at 2.09 µM; actives 21% (n = 5,600); AID 651740;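 active means mean inhibition above about 95%, with at least 55% of replicates also reaching it, limit read from the data; inconclusive means meets just one of the two conditions; inactive means meets neither condition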;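 further: plate controls were neutral control median for no effect and positive control median for full effect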
NIH3T3 tox: NIH/3T3 (mouse) viability loss. shares compounds with T cruzi growth-1. NIH/3T3 viability, CellTiter-Glo ATP luminescence, 90 h. cytotoxicity (signal decrease), % at 8.35 µM. actives 14% (n = 5,600). AID 651742;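 active means mean signal decrease across replicates above about 35% based on untreated-well scatter, with enough replicates individually passing, limit read from the data; inconclusive means no rule stated though some were filed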;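 further: 0% = median of neutral control wells and 100% = median of positive control wells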
NIH3T3 tox 2: NIH/3T3 (mouse) viability loss. AID 651744. actives 56% (n = 5,600). inhibition, % at 24.9 µM. shares compounds with T cruzi growth-1. NIH/3T3 viability, CellTiter-Glo ATP luminescence, 90 h;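 active means mean loss of cell viability signal at or above a set limit, and enough replicates individually reaching it; inconclusive means meets only the mean limit or only the replicate share; inactive means meets neither condition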;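 further: 0% = median of neutral control wells and 100% = median of positive control wells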
An asterisk follows results filed as active; ? = inconclusive; · = no result given; + = active, no number. Shown are actives, neighbours in structure and some others; about 5.8% of the full set was active somewhere.

SMILES | GASC1 inh | Pf Dd2 inh | T cruzi growth-1 | IDH1 mut inh | T cruzi growth-2 | T cruzi growth-3 | NIH3T3 tox | NIH3T3 tox 2
O=C(C[C@H]1CC[C@H](NS(=O)(=O)c2ccccc2)[C@H](CO)O1)NCc1ccccc1F | -1 | -19 | -51 | 0 | · | · | · | ·
COc1ccc(S(=O)(=O)Nc2ccc3c(c2)C(=O)N([C@H](C)CO)C[C@H](C)[C@@H](CN(C)Cc2ccc(Cl)c(Cl)c2)OCCCC[C@H](C)O3)cc1 | 0 | -62 | 63 | -1 | · | · | · | ·
O=C(CSCc1ccccc1Br)Nc1cccnc1 | · | · | · | 10 | · | · | · | ·
CN1CCN(C(=O)[C@H]2[C@H](CO)[C@H]3Cn4c(cccc4=O)[C@@H]2N3Cc2ccncc2)CC1 | 1 | · | + | · | -17 | -2 | -3 | -14
CNC(=O)C[C@@H]1CC[C@H]2[C@@H](COc3ccc(NC(=O)c4ccc5c(c4)OCO5)cc3C(=O)N2C)O1 | -2 | -31 | 111* | · | -3 | -15 | -3 | -1
Cc1noc(C)c1NC(=O)Nc1ccc2c(c1)C(=O)N([C@H](C)CO)C[C@H](C)[C@@H](CN(C)S(=O)(=O)c1ccc(Cl)cc1)OCCCC[C@@H](C)O2 | · | -11 | 3 | -2 | · | · | · | ·
COc1ccc2c3c([nH]c2c1)[C@H](CO)N(Cc1ccncc1)CC31CN(CC2CCOCC2)C1 | 2 | 2 | · | · | · | · | · | ·
CCCC#Cc1ccc([C@H]2[C@@H](CO)N3CCCCN(C(=O)NC4CCCC4)C[C@H]23)cc1 | 0 | -79 | ? | · | 106* | 81 | 44* | 103*
Cc1cc(C)cc(N(CC(=O)Nc2ccc(Br)c(Cl)c2)S(C)(=O)=O)c1 | · | · | · | 0 | · | · | · | ·
COc1cccc(S(=O)(=O)N2CCCCN3[C@H](CO)[C@@H](c4ccc(C#CC5CC5)cc4)[C@H]3C2)c1 | -2 | -27 | 104* | · | 98* | 86 | 45* | 105*
C[C@H](CO)N1C[C@H](C)[C@@H](CN(C)Cc2ccccc2)OCCCC[C@H](C)Oc2ccc(NC(=O)NC3CCCCC3)cc2C1=O | -1 | -14 | ? | · | ? | 54 | 15 | 48*
COC(=O)C1=CO[C@@H](OC2OC(O)C(O)C(O)C2CO)[C@H]2[C@@H]1C=CC21C=C([C@H](C)OC(=O)/C=C/c2ccc(OC3OC(CO)C(O)C(O)C3O)cc2)C(=O)O1 (stereo not given in full) | · | · | · | 0 | · | · | · | ·
C[C@H](CO)N1C[C@H](C)[C@@H](CN(C)S(=O)(=O)c2ccc(F)cc2)OCCCC[C@H](C)Oc2ccc(NC(=O)Nc3ccc4c(c3)OCO4)cc2C1=O | 17 | -40 | 100* | 4 | 110* | 62 | -23 | 4
Cc1ccc(-c2nn(CCC(=O)Nc3cccc(Cl)c3)c(=O)c3ccccc23)cc1 | · | · | · | -1 | · | · | · | ·
C/C=C/c1ccc([C@H]2[C@@H](CO)N(CC3CCCCC3)[C@H]2CNC(C)C)cc1 | · | -68 | · | · | · | · | · | ·
CCCN1[C@@H]2c3ccc(-c4ccc(C(=O)N(C)C)cc4)c(=O)n3C[C@@H]2[C@@H](CO)[C@@H]1C(=O)NCCOC | 6 | · | -14 | · | · | · | · | ·
C[C@@H]1CCCCO[C@H](CN(C)C(=O)C2CCCCC2)[C@@H](C)CN([C@@H](C)CO)C(=O)c2cc(N(C)C)ccc2O1 | 6 | -68 | 36 | -1 | · | · | · | ·
Cc1ccc([N+](=O)[O-])cc1NC(=O)C1(c2ccccc2)CCN(S(=O)(=O)c2ccccc2)CC1 | · | · | · | 0 | · | · | · | ·
C[C@@H]1CCCCO[C@@H](CN(C)C(=O)Nc2ccc3c(c2)OCO3)[C@H](C)CN([C@H](C)CO)C(=O)c2cc(NC(=O)Nc3ccc(F)cc3)ccc2O1 | 0 | -49 | 102* | 0 | 104* | 84 | -16 | -12
C[C@H]1CN([C@@H](C)CO)S(=O)(=O)c2ccc(C#CC3CC3)cc2O[C@H]1CN(C)Cc1ccccc1 | 0 | -25 | 58 | 0 | · | · | · | ·
C[C@@H]1CCCCO[C@@H](CN(C)S(=O)(=O)c2cn(C)cn2)[C@H](C)CN([C@H](C)CO)C(=O)c2cc(NC(=O)Nc3cccc4ccccc34)ccc2O1 | -3 | -52 | 63 | · | · | · | · | ·
N#Cc1cccc(-c2ccc3c(c2)[C@H]2[C@H](CCN2S(=O)(=O)c2cccc(F)c2)[C@@H](CO)N3)c1 | -1 | 10 | ? | · | 106* | 48 | 46* | 51*
COc1ccc(CN(C)C[C@@H]2Oc3c(NC(=O)c4ccncc4)cccc3C(=O)N([C@H](C)CO)C[C@H]2C)cc1 | · | · | · | 2 | · | · | · | ·
C[C@@H]1CCCCO[C@H](CN(C)Cc2ccccc2)[C@@H](C)CN([C@@H](C)CO)C(=O)c2cc(NS(=O)(=O)c3ccc(Cl)cc3)ccc2O1 | 0 | -43 | 106* | · | 95* | 76 | 27 | 104*
COc1ccc([N+](=O)[O-])cc1NC(=O)CN(c1ccccc1Cl)S(C)(=O)=O | · | · | · | 0 | · | · | · | ·
SMILES | GASC1 inh | Pf Dd2 inh | T cruzi growth-1 | IDH1 mut inh | T cruzi growth-2 | T cruzi growth-3 | NIH3T3 tox | NIH3T3 tox 2
CCCN(C)C[C@H]1OCCCC[C@H](C)Oc2ccc(NC(=O)Nc3ccc4c(c3)OCO4)cc2C(=O)N([C@@H](C)CO)C[C@@H]1C | -1 | · | 44 | · | · | · | · | ·
O=C(C1CCCC1)N1CC[C@@H]2[C@@H](CO)Nc3ccc(Br)cc3[C@@H]21 | -4 | -2 | · | · | · | · | · | ·
C[C@H](CO)N1C[C@H](C)[C@@H](CN(C)S(C)(=O)=O)Oc2ccc(NC(=O)C3CC3)cc2CC1=O | -1 | 19 | 5 | 0 | · | · | · | ·
C[C@@H]1CCCCO[C@H](CN(C)C(=O)Nc2cccc3ccccc23)[C@H](C)CN([C@H](C)CO)C(=O)c2cc(NS(=O)(=O)c3ccc(Cl)cc3)ccc2O1 | -2 | -76 | 105* | -1 | 108* | 113* | 9 | -1
C[C@H](O)C#Cc1ccc2c(c1)O[C@H](CN(C)Cc1ccc(-c3ccccc3)cc1)[C@H](C)CN([C@H](C)CO)S2(=O)=O | 0 | -27 | 99* | · | 97* | 97* | 23 | 106*
C[C@H]1CN([C@@H](C)CO)S(=O)(=O)c2ccc(C#CCN(C)C)cc2O[C@@H]1CN(C)S(=O)(=O)c1cccc(F)c1 | 3 | -45 | · | 0 | · | · | · | ·
C[C@H](CO)N1C[C@H](C)[C@@H](CN(C)CC2CC2)Oc2c(NC(=O)c3ccncc3)cccc2C1=O | · | 9 | 102* | -1 | 78 | 23 | -9 | ?
O=C(Nc1cccc(F)c1)N1CCCCN2[C@H](CO)[C@H](c3ccc(C#Cc4cccnc4)cc3)[C@H]2C1 | -1 | -54 | 96* | · | 108* | 48 | 22 | 103*
